Active and inactive are the calls of the source. The rule behind the calls is not given here.
Legend:
[1] = target: Macrophage metalloelastase (Homo sapiens) (UniProt P39900); test: Inhibition of human MMP12 (Phe99 to Leu271 residues) expressed in Escherichia coli at 50 to 100 uM using Mca-Pro-LeuGly-Leu-Dpa-Ala-Arg-NH2.AcOH as substrate preincubated for 30 mins followed by substrate addition measured after 20 mins by fluorescence assay relative to control
In short: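 Human recombinant MMP-2 (1.16 U/well) or MMP-12 (0.007 U/well) in 50 mM HEPES, 10 mM CaCl2, 0.05% Brij-35, pH 7.5. Enzyme and inhibitor pre-incubated 30 min at 37 °C, then OmniMMP fluorogenic substrate (4 μM) added. Fluorescence rise followed 20 min at ex/em 320/400 nm. Activity relative to no-inhibitor wells, with 200 μM NSA as 0%. Run in triplicate.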

[2] = test system: Klebsiella pneumoniae; test: Effect on growth of Klebsiella pneumoniae isolate Pd1.50 at 100 mg/L after 18 to 20 hrs by broth microdilution assay
In short: (§1)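 Mueller-Hinton broth microdilution per CLSI, triplicate. blaNDM-1 clinical isolates grown from OD600 0.1 to 0.224 (~1–2 × 10^8 CFU/mL), diluted 3 μL into 4997 μL MH, and 100 μL added to 100 μL of compound (100 mg/L) alone. Incubated 37 °C for 18–20 h, then scored for growth.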

[3] = target: Metallo-beta-lactamase type 2 (Klebsiella pneumoniae) (UniProt C7C422); test: Inhibition of NDM1 in Klebsiella pneumoniae isolate Pd1.49 assessed as potentiation of imipenem-induced antibacterial activity by measuring imipenem MIC at 100 mg/L after 18 to 20 hrs by broth microdilution assay (reference value: 4 mg/L)
Sequence of Metallo-beta-lactamase type 2 (Klebsiella pneumoniae) (C7C422 whole entry): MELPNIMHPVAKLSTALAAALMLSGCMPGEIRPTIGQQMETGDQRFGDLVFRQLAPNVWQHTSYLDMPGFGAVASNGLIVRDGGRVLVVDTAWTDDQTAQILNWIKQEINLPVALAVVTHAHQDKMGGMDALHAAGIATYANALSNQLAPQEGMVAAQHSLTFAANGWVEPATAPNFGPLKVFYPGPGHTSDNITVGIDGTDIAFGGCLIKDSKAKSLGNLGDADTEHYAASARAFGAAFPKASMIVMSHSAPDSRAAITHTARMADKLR

[4] = test system: Escherichia coli; test: Inhibition of NDM1 in Escherichia coli isolate Ch8.69 assessed as potentiation of imipenem-induced antibacterial activity by measuring imipenem MIC at 100 mg/L after 18 to 20 hrs by broth microdilution assay (reference value: 4 mg/L)
[5] = target: T1, Protein deacetylase HDAC6 (Homo sapiens) (UniProt Q9UBN7); test: Inhibition of full length human N-terminal GST-tagged HDAC6 expressed in baculovirus infected sf9 cells at 10 uM using HDAC substrate 3 preincubated for 5 mins followed by substrate addition measured after 30 mins by fluorescence assay
T1 sequence (whole entry): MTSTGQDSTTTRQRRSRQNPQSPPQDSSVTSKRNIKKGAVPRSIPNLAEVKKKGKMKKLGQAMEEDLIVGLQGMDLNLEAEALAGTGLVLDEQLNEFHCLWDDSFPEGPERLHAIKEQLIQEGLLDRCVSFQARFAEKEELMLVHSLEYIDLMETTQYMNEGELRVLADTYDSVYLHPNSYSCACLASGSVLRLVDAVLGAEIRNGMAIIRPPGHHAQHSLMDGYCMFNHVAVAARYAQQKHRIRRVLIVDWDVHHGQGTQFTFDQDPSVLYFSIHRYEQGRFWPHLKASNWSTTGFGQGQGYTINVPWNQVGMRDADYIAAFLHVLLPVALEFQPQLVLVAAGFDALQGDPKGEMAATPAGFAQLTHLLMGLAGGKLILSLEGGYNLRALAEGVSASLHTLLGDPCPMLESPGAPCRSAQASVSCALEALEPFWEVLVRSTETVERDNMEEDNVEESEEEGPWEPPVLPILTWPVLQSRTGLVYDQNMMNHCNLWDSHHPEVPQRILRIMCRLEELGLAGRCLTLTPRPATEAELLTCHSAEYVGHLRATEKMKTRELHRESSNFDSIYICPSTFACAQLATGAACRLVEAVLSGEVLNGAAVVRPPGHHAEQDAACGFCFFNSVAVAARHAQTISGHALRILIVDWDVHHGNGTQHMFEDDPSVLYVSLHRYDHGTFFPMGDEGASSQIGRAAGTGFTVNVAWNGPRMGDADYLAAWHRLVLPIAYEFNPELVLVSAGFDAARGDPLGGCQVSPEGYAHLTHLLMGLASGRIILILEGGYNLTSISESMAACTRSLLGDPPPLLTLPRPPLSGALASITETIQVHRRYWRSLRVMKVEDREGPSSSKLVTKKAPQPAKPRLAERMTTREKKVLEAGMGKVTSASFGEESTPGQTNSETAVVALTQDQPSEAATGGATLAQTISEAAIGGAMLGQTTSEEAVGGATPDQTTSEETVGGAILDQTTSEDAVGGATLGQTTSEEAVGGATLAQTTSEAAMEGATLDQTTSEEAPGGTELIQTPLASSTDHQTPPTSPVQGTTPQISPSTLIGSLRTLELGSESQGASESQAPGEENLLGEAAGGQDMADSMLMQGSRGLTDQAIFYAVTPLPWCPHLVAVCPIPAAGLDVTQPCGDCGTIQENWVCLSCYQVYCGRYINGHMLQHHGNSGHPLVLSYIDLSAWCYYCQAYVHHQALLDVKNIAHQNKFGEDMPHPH
In short: (§2)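 Inhibitor pre-incubated 5 min, then HDAC substrate 3 (20 μM) added, 30 min at 37 °C. Developer added for 15 min at room temperature; fluorescence read at ex/em 360/460 nm. Activity relative to no-inhibitor wells, with 200 μM SAHA as 0%. Run in triplicate.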

[6] = test system: Bacteria; test: Binding affinity to bacterial CoCoNDM-1 expressed in Escherichia coli BL21(DE3) assessed as CoCoNDM-1-compound ternary complex formation at 1 equiv by 1H NMR spectroscopic method
In short: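 Apo-NDM-1 concentrated to ~1 mM and loaded with 2 equiv CoCl2. Samples in 50 mM HEPES, 150 mM NaCl, 10% D2O, pH 6.8. Compounds from 50–100 mM DMSO stocks titrated in ~5 μL aliquots. 1H spectra recorded at 292 K, 300.16 MHz.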

[7] = test system: Escherichia coli; test: Inhibition of NDM1 in Escherichia coli isolate Ch8.68 assessed as potentiation of imipenem-induced antibacterial activity by measuring imipenem MIC at 100 mg/L after 18 to 20 hrs by broth microdilution assay (reference value: 16 mg/L)
[8] = Fluorescence quenching activity assessed as reduction in tryptophan fluorescence up to 32 uM after 30 mins by luminescence spectrometric method; parameters: scale not given: the % may be the effect or the level left
In short: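 NDM-1 (2 μM final) in 50 mM HEPES pH 7.5 with compound at 4–32 μM for 30 min. Excitation 280 nm, emission scanned 300–400 nm, intensity taken at 348 nm. Scaled with buffer as 0% and inhibitor-free enzyme as 100%. Free L-tryptophan (2 μM) run as control.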

[9] = test system: Escherichia coli; test: Effect on growth of Escherichia coli isolate Ah8.74 at 100 mg/L after 18 to 20 hrs by broth microdilution assay; in short: as §1
[10] = target: T1, Protein deacetylase HDAC6 (Homo sapiens); test: Inhibition of full length human N-terminal GST-tagged HDAC6 expressed in baculovirus infected sf9 cells at 50 to 100 uM using HDAC substrate 3 preincubated for 5 mins followed by substrate addition measured after 30 mins by fluorescence assay; in short: as §2
[11] = test system: Escherichia coli; test: Inhibition of NDM1 in Escherichia coli isolate Ch8.70 assessed as potentiation of imipenem-induced antibacterial activity by measuring imipenem MIC at 100 mg/L after 18 to 20 hrs by broth microdilution assay (reference value: 16 mg/L)

Sequence of Macrophage metalloelastase (Homo sapiens) (P39900 106-470 limits assumed): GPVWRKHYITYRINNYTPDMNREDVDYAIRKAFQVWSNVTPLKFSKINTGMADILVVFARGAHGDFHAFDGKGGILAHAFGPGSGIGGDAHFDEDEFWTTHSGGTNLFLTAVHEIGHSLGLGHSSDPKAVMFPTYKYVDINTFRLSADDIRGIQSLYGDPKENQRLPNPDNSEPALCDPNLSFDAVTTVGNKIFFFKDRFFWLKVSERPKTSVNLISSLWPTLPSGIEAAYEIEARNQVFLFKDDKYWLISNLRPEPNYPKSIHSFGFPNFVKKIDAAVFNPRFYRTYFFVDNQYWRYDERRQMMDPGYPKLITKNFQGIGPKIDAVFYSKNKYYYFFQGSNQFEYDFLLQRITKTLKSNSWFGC

For Nc1cccc(-c2cc(C(=O)O)nc(C(=O)O)c2)c1, the inhibition [1] was under 50%, the Activity [2] was “Non-Toxic” and the MIC [3] was 1 µg/mL. For the same compound, the MIC [4] was 0.5 µg/mL, the inhibition [5] was “inactive” and the Activity [6] was “Active”. The MIC [7] was 1 µg/mL, the Activity [8] was 50% and the Activity [9] was “Non-Toxic”. For the same compound, the inhibition [10] was under 50% and the MIC [11] was 0.5 µg/mL.

Reference: ChEMBL document CHEMBL4017500 (J Med Chem, 2017)
